Data reported in ChEMBL document CHEMBL4130512, “Design, synthesis and biological evaluation of novel α-hederagenin derivatives with anticancer activity” (Eur J Med Chem, 2017).

Experiments:
MKN-45 [1] = test: Antiproliferative activity against human MKN45 cells assessed as cell viability at 10 uM after 72 hrs by MTT assay relative to control; type: functional; conditions: MKN-45, 72 h, read-out: Activity
Procedure, shortened: (§1)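 Single-concentration MTT screen. Log-phase cells in DMEM with 10% FCS were treated for 72 h in 96-well plates. After MTT and DMSO, absorbance was read at 570 nm. Viability was calculated relative to control as mean ± SD of three independent experiments.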

KB [2] = test: Antiproliferative activity against human KB cells assessed as cell viability at 10 uM after 72 hrs by MTT assay relative to control; type: functional; conditions: read-out: Activity; procedure, shortened: as §1
KB [3] = test: Antiproliferative activity against human KB cells after 72 hrs by MTT assay; type: functional, cell-based
Procedure, shortened: (§2)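 Cells grown in DMEM with 10% heat-inactivated FCS, penicillin and streptomycin, at 37°C in 5% CO₂, and used in log phase. Cells were seeded in 96-well plates and exposed to compound for 72 h. MTT was added, then DMSO, and OD was read at 570 nm. Survival rate was calculated and IC50 taken as 50% growth inhibition.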

[4] = Antiproliferative activity against human KBV cells after 72 hrs by MTT assay; type: functional, cell-based; procedure, shortened: as §2
HeLa = test: Antiproliferative activity against human HeLa cells after 72 hrs by MTT assay; type: functional, cell-based; procedure, shortened: as §2
A549 = test: Antiproliferative activity against human A549 cells after 72 hrs by MTT assay; type: functional, cell-based; conditions: A549, 72 h; procedure, shortened: as §2
MKN-45 [5] = test: Antiproliferative activity against human MKN45 cells after 72 hrs by MTT assay; type: functional, cell-based; conditions: MKN-45, 72 h; procedure, shortened: as §2
BGC-823 = test: Antiproliferative activity against human BGC823 cells after 72 hrs by MTT assay; type: functional, cell-based; conditions: BGC-823, 72 h; procedure, shortened: as §2
AGS = test: Antiproliferative activity against human AGS cells after 72 hrs by MTT assay; type: functional, cell-based; procedure, shortened: as §2
MKN-45 [6] = test: Cell cycle arrest in human MKN45 cells assessed as apoptotic cell accumulation at 10 uM after 24 hrs by propidium iodide staining based flow cytometry (reference value: 1.51%); type: functional
Procedure, shortened: (§3)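 MKN45 cells were plated at 2×10⁵ cells/well in 6-well plates and exposed for 24 and 48 h. Cells were harvested, fixed and stained with propidium iodide (50 µg/mL). DNA content was read by FACScan flow cytometry for phase distribution. The sub-G0/G1 fraction was taken as apoptotic.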

MKN-45 [7] = test: Cell cycle arrest in human MKN45 cells assessed as accumulation at G1-phase at 10 uM after 24 hrs by propidium iodide staining based flow cytometry (reference value: 67%); type: functional; procedure, shortened: as §3
MKN-45 [8] = test: Cell cycle arrest in human MKN45 cells assessed as accumulation at S-phase at 10 uM after 24 hrs by propidium iodide staining based flow cytometry (reference value: 15%); type: functional; procedure, shortened: as §3
MKN-45 [9] = test: Cell cycle arrest in human MKN45 cells assessed as accumulation at G2/M-phase at 10 uM after 24 hrs by propidium iodide staining based flow cytometry (reference value: 19%); type: functional; procedure, shortened: as §3
MKN-45 [10] = test: Cell cycle arrest in human MKN45 cells assessed as apoptotic cell accumulation at 10 uM after 48 hrs by propidium iodide staining based flow cytometry (reference value: 1.51%); type: functional; procedure, shortened: as §3
MKN-45 [11] = test: Cell cycle arrest in human MKN45 cells assessed as accumulation at G1-phase at 10 uM after 48 hrs by propidium iodide staining based flow cytometry (reference value: 67%); type: functional; procedure, shortened: as §3
MKN-45 [12] = test: Cell cycle arrest in human MKN45 cells assessed as accumulation at S-phase at 10 uM after 48 hrs by propidium iodide staining based flow cytometry (reference value: 15%); type: functional; procedure, shortened: as §3
MKN-45 [13] = test: Cell cycle arrest in human MKN45 cells assessed as accumulation at G2/M-phase at 10 uM after 48 hrs by propidium iodide staining based flow cytometry (reference value: 19%); type: functional; procedure, shortened: as §3

Compound	viability at 10 µM (MKN-45 [1]) [%]	viability at 10 µM (KB [2]) [%]	other results
CC1(C)CC[C@]2(C(=O)OCc3ccccc3)CC[C@]3(C)C(=CC[C@@H]4[C@@]5(C)CCC(=O)[C@@](C)(COC(=O)c6ccccc6C(=O)Oc6ccc(CCO[N+](=O)[O-])cc6)[C@@H]5CC[C@]43C)[C@@H]2C1	78	86	–
CC1(C)CC[C@]2(C(=O)OCc3ccccc3)CC[C@]3(C)C(=CC[C@@H]4[C@@]5(C)Cc6nccnc6[C@@](C)(COC(=O)c6ccccc6C(=O)OCCc6ccc(OCCO[N+](=O)[O-])cc6)[C@@H]5CC[C@]43C)[C@@H]2C1	84	55	–
CC1(C)CC[C@]2(C(=O)OCc3ccccc3)CC[C@]3(C)C(=CC[C@@H]4[C@@]5(C)Cc6nccnc6[C@@](C)(COC(=O)CCC(=O)Oc6ccc(CCO[N+](=O)[O-])cc6)[C@@H]5CC[C@]43C)[C@@H]2C1	100	69	–
CC1(C)CC[C@]2(C(=O)OCc3ccccc3)CC[C@]3(C)C(=CC[C@@H]4[C@@]5(C)CCC(=O)[C@@](C)(COC(=O)c6ccccc6C(=O)O)[C@@H]5CC[C@]43C)[C@@H]2C1	40	51	–
CC1(C)CC[C@]2(C(=O)OCc3ccccc3)CC[C@]3(C)C(=CC[C@@H]4[C@@]5(C)Cc6nccnc6[C@@](C)(COC(=O)c6ccccc6C(=O)Oc6ccc(CCO[N+](=O)[O-])cc6)[C@@H]5CC[C@]43C)[C@@H]2C1	78	49	–
CC1(C)CC[C@]2(C(=O)OCc3ccccc3)CC[C@]3(C)C(=CC[C@@H]4[C@@]5(C)CCC(=O)[C@@](C)(COC(=O)CCC(=O)Nc6ccccc6N)[C@@H]5CC[C@]43C)[C@@H]2C1	99	50	–
CC1(C)CC[C@]2(C(=O)OCc3ccccc3)CC[C@]3(C)C(=CC[C@@H]4[C@@]5(C)CCC(OC(=O)CCCCO[N+](=O)[O-])[C@@](C)(COC(=O)CCCCO[N+](=O)[O-])[C@@H]5CC[C@]43C)[C@@H]2C1 (stereo partly drawn)	97	58	–
CC1(C)CC[C@]2(C(=O)OCc3ccccc3)CC[C@]3(C)C(=CC[C@@H]4[C@@]5(C)CCC(=O)[C@@](C)(COC(=O)c6ccccc6C(=O)Nc6cccc(N)c6)[C@@H]5CC[C@]43C)[C@@H]2C1	93	62	–
CC1(C)CC[C@]2(C(=O)OCc3ccccc3)CC[C@]3(C)C(=CC[C@@H]4[C@@]5(C)CCC(=O)[C@@](C)(COC(=O)CCCCCO[N+](=O)[O-])[C@@H]5CC[C@]43C)[C@@H]2C1	75	50	–
CC1(C)CC[C@]2(C(=O)OCc3ccccc3)CC[C@]3(C)C(=CC[C@@H]4[C@@]5(C)CCC(=O)[C@@](C)(COC(=O)CCC(=O)Nc6ccc(N)cc6)[C@@H]5CC[C@]43C)[C@@H]2C1	92	51	–
CC1(C)CC[C@]2(C(=O)OCc3ccccc3)CC[C@]3(C)C(=CC[C@@H]4[C@@]5(C)Cc6nccnc6[C@@](C)(COC(=O)CCC(=O)O)[C@@H]5CC[C@]43C)[C@@H]2C1	70	98	–
CC1(C)CC[C@]2(C(=O)O)CC[C@]3(C)C(=CC[C@@H]4[C@@]5(C)CC[C@H](O)[C@@](C)(CO)[C@@H]5CC[C@]43C)[C@@H]2C1 [HEDERAGENIN]	75	81	IC50 (KB [3]): 54.4 µM; IC50 [4]: > 100 µM; IC50 (HeLa): 54 µM; IC50 (A549): > 100 µM; IC50 (MKN-45 [5]): 53.7 µM; IC50 (BGC-823): 52.1 µM; IC50 (AGS): 36.1 µM; Activity (MKN-45 [6]): 1.44%; Activity (MKN-45 [7]): 69%; Activity (MKN-45 [8]): 14%; Activity (MKN-45 [9]): 17%; Activity (MKN-45 [10]): 5.87%; Activity (MKN-45 [11]): 63%; Activity (MKN-45 [12]): 12%; Activity (MKN-45 [13]): 25%
CC1(C)CC[C@]2(C(=O)OCc3ccccc3)CC[C@]3(C)C(=CC[C@@H]4[C@@]5(C)CC/C(=N\O)[C@@](C)(CO)[C@@H]5CC[C@]43C)[C@@H]2C1	64	76	–
CC1(C)CC[C@]2(C(=O)OCc3ccccc3)CC[C@]3(C)C(=CC[C@@H]4[C@@]5(C)CCC(=O)[C@@](C)(COC(=O)CCC(=O)Oc6ccc(CCO[N+](=O)[O-])cc6)[C@@H]5CC[C@]43C)[C@@H]2C1	100	53	–
CC1(C)CC[C@]2(C(=O)OCc3ccccc3)CC[C@]3(C)C(=CC[C@@H]4[C@@]5(C)Cc6nccnc6[C@@](C)(CO)[C@@H]5CC[C@]43C)[C@@H]2C1	77	75	–
CC1(C)CC[C@]2(C(=O)OCc3ccccc3)CC[C@]3(C)C(=CC[C@@H]4[C@@]5(C)CCC(=O)[C@@](C)(COC(=O)CCC(=O)OCCc6ccc(OCCO[N+](=O)[O-])cc6)[C@@H]5CC[C@]43C)[C@@H]2C1	93	76	–
CC1(C)CC[C@]2(C(=O)OCc3ccccc3)CC[C@]3(C)C(=CC[C@@H]4[C@@]5(C)Cc6nccnc6[C@@](C)(COC(=O)c6ccccc6C(=O)O)[C@@H]5CC[C@]43C)[C@@H]2C1	84	81	–
CC1(C)CC[C@]2(C(=O)OCc3ccccc3)CC[C@]3(C)C(=CC[C@@H]4[C@@]5(C)Cc6nccnc6[C@@](C)(COC(=O)CCCCCO[N+](=O)[O-])[C@@H]5CC[C@]43C)[C@@H]2C1	84	63	–
CC1(C)CC[C@]2(C(=O)OCc3ccccc3)CC[C@]3(C)C(=CC[C@@H]4[C@@]5(C)Cc6nccnc6[C@@](C)(COC(=O)CCCCO[N+](=O)[O-])[C@@H]5CC[C@]43C)[C@@H]2C1	89	59	–
CC1(C)CC[C@]2(C(=O)OCc3ccccc3)CC[C@]3(C)C(=CC[C@@H]4[C@@]5(C)Cc6nccnc6[C@@](C)(COC(=O)CCC(=O)Nc6ccccc6N)[C@@H]5CC[C@]43C)[C@@H]2C1	86	57	–
CC1(C)CC[C@]2(C(=O)OCc3ccccc3)CC[C@]3(C)C(=CC[C@@H]4[C@@]5(C)CCC(=O)[C@@](C)(COC(=O)c6ccccc6C(=O)OCCc6ccc(OCCO[N+](=O)[O-])cc6)[C@@H]5CC[C@]43C)[C@@H]2C1	89	67	–
CC1(C)CC[C@]2(C(=O)OCc3ccccc3)CC[C@]3(C)C(=CC[C@@H]4[C@@]5(C)Cc6nccnc6[C@@](C)(COC(=O)CCC(=O)OCCc6ccc(OCCO[N+](=O)[O-])cc6)[C@@H]5CC[C@]43C)[C@@H]2C1	93	50	–
CC1(C)CC[C@]2(C(=O)OCc3ccccc3)CC[C@]3(C)C(=CC[C@@H]4[C@@]5(C)CCC(=O)[C@@](C)(COC(=O)CCCCO[N+](=O)[O-])[C@@H]5CC[C@]43C)[C@@H]2C1	54	60	–
CC1(C)CC[C@]2(C(=O)OCc3ccccc3)CC[C@]3(C)C(=CC[C@@H]4[C@@]5(C)CCC(OC(=O)CCCCCO[N+](=O)[O-])[C@@](C)(COC(=O)CCCCCO[N+](=O)[O-])[C@@H]5CC[C@]43C)[C@@H]2C1 (stereo partly drawn)	85	61	–
